Reference: ChEMBL document CHEMBL2417369, “Synthesis and evaluation of heteroaryl substituted diazaspirocycles as scaffolds to probe the ATP-binding site of protein kinases” (Bioorg Med Chem, 2013)

Tests used:
[1] = target: Tyrosine-protein kinase Lck (Homo sapiens, UniProt P06239); assay: Inhibition of LCK (unknown origin) at 30 uM by microfluidic mobility shift assay relative to control
In short: (§1)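 Single-point screen in a 24-enzyme kinase panel using a microfluidic assay. Each compound was tested at […] with ATP at roughly the Km for each enzyme. The pan-AGC inhibitor H-89 served as an internal control on every plate.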

[2] = target: Tyrosine-protein kinase Fyn (Homo sapiens, UniProt P06241); assay: Inhibition of FYN (unknown origin) at 30 uM by microfluidic mobility shift assay relative to control; in short: as §1
Sequence of Tyrosine-protein kinase Fyn (P06241 2-537 limits assumed): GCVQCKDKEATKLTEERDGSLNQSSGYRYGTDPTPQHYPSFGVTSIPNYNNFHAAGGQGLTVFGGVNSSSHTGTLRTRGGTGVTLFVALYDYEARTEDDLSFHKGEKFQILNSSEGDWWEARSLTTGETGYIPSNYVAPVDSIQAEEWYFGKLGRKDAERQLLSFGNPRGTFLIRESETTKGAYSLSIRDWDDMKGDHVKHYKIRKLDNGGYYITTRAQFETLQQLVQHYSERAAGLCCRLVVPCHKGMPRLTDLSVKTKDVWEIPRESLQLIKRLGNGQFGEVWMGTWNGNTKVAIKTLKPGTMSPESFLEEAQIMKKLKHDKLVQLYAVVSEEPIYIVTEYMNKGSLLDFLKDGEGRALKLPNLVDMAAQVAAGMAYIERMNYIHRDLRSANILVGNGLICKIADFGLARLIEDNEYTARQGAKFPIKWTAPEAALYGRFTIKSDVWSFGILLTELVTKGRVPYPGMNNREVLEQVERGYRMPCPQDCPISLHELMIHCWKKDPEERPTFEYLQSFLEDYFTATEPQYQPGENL

[3] = target: Serine/threonine-protein kinase Chk2 (Homo sapiens, UniProt O96017); assay: Inhibition of CHK2 (unknown origin) at 30 uM by microfluidic mobility shift assay relative to control; in short: as §1
[4] = target: Tyrosine-protein kinase ABL1 (Homo sapiens, UniProt P00519); assay: Inhibition of ABL (unknown origin) at 30 uM by microfluidic mobility shift assay relative to control; in short: as §1
[5] = target: Mitogen-activated protein kinase 14 (Homo sapiens) (UniProt Q16539); assay: Inhibition of p38alpha (unknown origin) at 30 uM by microfluidic mobility shift assay relative to control; in short: as §1
Sequence of Mitogen-activated protein kinase 14 (Homo sapiens) (Q16539 whole entry): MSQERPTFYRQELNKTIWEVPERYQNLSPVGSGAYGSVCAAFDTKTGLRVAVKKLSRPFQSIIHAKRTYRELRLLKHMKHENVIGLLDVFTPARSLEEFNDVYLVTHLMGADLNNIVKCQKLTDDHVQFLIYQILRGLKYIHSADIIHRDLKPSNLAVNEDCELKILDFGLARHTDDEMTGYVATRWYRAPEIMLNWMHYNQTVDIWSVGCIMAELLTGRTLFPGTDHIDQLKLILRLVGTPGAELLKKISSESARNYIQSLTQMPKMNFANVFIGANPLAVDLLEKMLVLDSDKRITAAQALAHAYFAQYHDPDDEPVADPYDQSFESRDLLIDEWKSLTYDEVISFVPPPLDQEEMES

[6] = target: RAC-alpha serine/threonine-protein kinase (Homo sapiens, UniProt P31749); assay: Inhibition of AKT1 (unknown origin) at 30 uM by microfluidic mobility shift assay relative to control; in short: as §1
Sequence of RAC-alpha serine/threonine-protein kinase (P31749 whole entry): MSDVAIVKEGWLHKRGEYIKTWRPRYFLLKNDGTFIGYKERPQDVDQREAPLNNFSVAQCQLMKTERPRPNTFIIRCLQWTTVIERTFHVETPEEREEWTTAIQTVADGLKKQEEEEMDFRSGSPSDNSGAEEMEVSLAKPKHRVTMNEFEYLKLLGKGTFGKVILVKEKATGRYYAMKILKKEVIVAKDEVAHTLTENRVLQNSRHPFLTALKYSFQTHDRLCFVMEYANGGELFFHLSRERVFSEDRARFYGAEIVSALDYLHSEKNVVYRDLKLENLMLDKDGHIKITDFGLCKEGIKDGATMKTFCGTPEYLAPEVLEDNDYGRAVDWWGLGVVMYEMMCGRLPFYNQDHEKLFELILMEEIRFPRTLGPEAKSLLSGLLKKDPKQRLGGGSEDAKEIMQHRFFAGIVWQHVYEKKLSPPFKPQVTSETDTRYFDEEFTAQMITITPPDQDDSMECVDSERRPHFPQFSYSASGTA

[7] = target: Insulin receptor (Homo sapiens) (UniProt P06213); assay: Inhibition of INSR (unknown origin) at 30 uM by microfluidic mobility shift assay relative to control; in short: as §1
Sequence of Insulin receptor (Homo sapiens) (P06213 28-758 limits assumed): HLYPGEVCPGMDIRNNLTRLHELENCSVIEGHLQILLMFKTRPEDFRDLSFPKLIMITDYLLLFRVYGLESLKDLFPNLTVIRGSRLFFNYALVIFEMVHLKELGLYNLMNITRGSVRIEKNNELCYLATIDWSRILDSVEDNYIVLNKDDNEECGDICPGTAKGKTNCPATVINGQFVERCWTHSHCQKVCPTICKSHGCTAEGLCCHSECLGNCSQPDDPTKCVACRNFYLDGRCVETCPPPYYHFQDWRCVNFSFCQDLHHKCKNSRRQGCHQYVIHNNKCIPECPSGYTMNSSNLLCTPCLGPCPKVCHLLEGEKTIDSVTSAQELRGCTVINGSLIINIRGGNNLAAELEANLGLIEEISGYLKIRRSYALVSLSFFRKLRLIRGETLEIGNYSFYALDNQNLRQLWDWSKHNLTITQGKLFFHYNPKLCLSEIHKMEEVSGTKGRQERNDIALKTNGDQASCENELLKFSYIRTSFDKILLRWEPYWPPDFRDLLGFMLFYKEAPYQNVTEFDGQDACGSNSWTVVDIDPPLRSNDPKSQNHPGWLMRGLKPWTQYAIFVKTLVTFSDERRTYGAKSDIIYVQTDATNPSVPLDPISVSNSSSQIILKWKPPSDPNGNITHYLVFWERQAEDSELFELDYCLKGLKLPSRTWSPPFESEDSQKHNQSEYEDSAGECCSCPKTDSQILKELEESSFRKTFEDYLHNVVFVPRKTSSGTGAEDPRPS
Sequence of Insulin receptor (Homo sapiens) (P06213 763-1382 limits assumed): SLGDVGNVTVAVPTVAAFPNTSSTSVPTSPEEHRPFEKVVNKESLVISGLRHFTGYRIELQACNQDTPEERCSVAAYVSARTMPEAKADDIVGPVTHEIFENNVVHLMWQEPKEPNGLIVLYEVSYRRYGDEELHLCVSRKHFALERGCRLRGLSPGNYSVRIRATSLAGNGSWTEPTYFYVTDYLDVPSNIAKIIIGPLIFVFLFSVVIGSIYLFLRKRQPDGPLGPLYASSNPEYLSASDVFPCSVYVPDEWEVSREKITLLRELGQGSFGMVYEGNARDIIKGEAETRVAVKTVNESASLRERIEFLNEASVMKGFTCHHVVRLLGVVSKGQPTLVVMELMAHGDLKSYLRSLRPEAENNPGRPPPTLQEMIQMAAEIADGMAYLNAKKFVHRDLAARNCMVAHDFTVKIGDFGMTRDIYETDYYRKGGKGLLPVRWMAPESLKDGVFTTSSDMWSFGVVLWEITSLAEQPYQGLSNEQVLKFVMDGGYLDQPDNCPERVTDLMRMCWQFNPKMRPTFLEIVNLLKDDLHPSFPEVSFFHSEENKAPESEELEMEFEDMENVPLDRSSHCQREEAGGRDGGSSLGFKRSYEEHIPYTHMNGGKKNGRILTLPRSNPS

[8] = target: Ribosomal protein S6 kinase alpha-1 (Homo sapiens, UniProt Q15418); assay: Inhibition of RSK1 (unknown origin) at 30 uM by microfluidic mobility shift assay relative to control; in short: as §1
[9] = target: Glycogen synthase kinase-3 beta (Homo sapiens, UniProt P49841); assay: Inhibition of GSK3beta (unknown origin) at 30 uM by microfluidic mobility shift assay relative to control; in short: as §1
Sequence of Glycogen synthase kinase-3 beta (P49841 whole entry, looked up): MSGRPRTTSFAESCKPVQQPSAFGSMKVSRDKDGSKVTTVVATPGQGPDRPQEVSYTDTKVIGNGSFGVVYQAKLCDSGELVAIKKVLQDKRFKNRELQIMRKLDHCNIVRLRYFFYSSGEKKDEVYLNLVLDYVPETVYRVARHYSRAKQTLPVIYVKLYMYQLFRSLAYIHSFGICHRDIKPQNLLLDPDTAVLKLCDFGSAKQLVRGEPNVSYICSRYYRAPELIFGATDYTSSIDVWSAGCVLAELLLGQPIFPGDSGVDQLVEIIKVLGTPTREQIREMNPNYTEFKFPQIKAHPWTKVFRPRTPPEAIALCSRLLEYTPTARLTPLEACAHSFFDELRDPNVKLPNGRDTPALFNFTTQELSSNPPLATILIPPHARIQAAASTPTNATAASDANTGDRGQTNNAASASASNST

[10] = target: Proto-oncogene tyrosine-protein kinase Src (Homo sapiens, UniProt P12931); assay: Inhibition of SRC (unknown origin) at 30 uM by microfluidic mobility shift assay relative to control; in short: as §1
[11] = target: Tyrosine-protein kinase Lyn (Homo sapiens, UniProt P07948); assay: Inhibition of LYN (unknown origin) at 30 uM by microfluidic mobility shift assay relative to control; in short: as §1
[12] = target: T1, MAP kinase-activated protein kinase 5 (Homo sapiens) (UniProt Q8IW41); assay: Inhibition of MAPKAPK5 (unknown origin) at 30 uM by microfluidic mobility shift assay relative to control; in short: as §1
T1 sequence (whole entry): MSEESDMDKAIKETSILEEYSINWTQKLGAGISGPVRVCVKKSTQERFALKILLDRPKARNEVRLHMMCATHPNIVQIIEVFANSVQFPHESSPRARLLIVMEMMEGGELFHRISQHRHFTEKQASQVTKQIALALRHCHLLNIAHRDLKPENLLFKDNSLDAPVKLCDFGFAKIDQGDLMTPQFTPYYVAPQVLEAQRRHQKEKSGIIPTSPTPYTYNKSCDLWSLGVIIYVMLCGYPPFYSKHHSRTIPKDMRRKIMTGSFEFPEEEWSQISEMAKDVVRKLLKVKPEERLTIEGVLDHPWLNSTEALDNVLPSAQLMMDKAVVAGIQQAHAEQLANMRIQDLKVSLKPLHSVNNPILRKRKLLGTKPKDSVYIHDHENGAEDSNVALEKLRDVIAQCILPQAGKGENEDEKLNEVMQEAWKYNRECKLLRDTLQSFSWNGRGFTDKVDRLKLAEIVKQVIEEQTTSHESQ

Homo sapiens = species: Homo sapiens; assay: Inhibition of PKA (unknown origin) at 30 uM by microfluidic mobility shift assay relative to control; in short: as §1
[13] = target: RAC-beta serine/threonine-protein kinase (Homo sapiens, UniProt P31751); assay: Inhibition of AKT2 (unknown origin) at 30 uM by microfluidic mobility shift assay relative to control; in short: as §1
Sequence of RAC-beta serine/threonine-protein kinase (P31751 whole entry): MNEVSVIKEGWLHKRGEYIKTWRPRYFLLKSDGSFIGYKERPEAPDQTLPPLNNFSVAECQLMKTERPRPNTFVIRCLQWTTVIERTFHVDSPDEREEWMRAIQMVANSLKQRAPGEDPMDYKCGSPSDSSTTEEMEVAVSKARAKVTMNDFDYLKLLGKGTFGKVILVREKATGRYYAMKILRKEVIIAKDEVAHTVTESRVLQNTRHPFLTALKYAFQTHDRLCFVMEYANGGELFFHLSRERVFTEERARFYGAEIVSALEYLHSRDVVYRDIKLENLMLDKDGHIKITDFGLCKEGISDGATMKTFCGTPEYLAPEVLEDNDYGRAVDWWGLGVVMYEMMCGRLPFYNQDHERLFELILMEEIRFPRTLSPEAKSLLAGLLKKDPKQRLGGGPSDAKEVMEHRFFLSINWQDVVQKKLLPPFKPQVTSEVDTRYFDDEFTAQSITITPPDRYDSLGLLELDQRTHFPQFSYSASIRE

[14] = target: T2, Serine/threonine-protein kinase Chk1 (Homo sapiens) (UniProt O14757); assay: Inhibition of CHK1 (unknown origin) at 30 uM by microfluidic mobility shift assay relative to control; in short: as §1
T2 sequence (whole entry): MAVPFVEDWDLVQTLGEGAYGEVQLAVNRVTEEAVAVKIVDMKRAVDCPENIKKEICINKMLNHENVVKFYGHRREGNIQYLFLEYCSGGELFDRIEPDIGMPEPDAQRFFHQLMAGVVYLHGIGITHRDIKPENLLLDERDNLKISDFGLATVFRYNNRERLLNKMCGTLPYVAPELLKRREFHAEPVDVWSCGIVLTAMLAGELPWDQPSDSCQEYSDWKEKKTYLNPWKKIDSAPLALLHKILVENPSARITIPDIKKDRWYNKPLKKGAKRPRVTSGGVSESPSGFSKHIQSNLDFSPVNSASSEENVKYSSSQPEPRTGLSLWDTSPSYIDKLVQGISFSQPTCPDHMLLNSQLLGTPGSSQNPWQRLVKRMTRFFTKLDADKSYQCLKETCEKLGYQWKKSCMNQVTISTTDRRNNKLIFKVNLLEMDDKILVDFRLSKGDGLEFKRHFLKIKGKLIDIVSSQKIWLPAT

[15] = target: Protein kinase C (PKC) (Homo sapiens) (UniProt O94806+P41743+P17252+P05129+Q05655+P05771+Q05513+Q02156+P24723+Q15139+Q04759); assay: Inhibition of PKC (unknown origin) at 30 uM by microfluidic mobility shift assay relative to control; in short: as §1
[16] = target: Mitogen-activated protein kinase 1 (Homo sapiens, UniProt P28482); assay: Inhibition of ERK2 (unknown origin) at 30 uM by microfluidic mobility shift assay relative to control; in short: as §1
Sequence of Mitogen-activated protein kinase 1 (P28482 whole entry): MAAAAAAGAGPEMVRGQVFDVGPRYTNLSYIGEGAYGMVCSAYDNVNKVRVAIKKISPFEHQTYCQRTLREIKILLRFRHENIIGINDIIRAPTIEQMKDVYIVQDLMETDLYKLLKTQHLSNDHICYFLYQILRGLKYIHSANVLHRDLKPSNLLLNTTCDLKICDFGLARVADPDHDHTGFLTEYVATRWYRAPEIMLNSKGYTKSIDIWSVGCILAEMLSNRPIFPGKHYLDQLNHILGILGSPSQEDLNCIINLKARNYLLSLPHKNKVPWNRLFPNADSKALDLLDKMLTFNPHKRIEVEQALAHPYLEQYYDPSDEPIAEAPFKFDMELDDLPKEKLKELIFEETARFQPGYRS

[17] = target: Mitogen-activated protein kinase 3 (Homo sapiens, UniProt P27361); assay: Inhibition of ERK1 (unknown origin) at 30 uM by microfluidic mobility shift assay relative to control; in short: as §1
Sequence of Mitogen-activated protein kinase 3 (P27361 whole entry): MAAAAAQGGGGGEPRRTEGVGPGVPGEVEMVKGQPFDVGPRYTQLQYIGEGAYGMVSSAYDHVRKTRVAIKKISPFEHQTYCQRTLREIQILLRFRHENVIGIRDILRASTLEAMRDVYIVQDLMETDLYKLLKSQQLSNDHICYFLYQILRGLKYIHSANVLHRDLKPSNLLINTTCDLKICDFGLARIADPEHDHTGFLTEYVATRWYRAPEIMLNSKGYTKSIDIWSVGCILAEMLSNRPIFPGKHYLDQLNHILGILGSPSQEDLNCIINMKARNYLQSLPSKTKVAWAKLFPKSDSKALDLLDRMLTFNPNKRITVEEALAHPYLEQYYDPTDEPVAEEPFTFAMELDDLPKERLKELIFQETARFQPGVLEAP

Sequence of Tyrosine-protein kinase Lck (P06239 2-509 limits assumed): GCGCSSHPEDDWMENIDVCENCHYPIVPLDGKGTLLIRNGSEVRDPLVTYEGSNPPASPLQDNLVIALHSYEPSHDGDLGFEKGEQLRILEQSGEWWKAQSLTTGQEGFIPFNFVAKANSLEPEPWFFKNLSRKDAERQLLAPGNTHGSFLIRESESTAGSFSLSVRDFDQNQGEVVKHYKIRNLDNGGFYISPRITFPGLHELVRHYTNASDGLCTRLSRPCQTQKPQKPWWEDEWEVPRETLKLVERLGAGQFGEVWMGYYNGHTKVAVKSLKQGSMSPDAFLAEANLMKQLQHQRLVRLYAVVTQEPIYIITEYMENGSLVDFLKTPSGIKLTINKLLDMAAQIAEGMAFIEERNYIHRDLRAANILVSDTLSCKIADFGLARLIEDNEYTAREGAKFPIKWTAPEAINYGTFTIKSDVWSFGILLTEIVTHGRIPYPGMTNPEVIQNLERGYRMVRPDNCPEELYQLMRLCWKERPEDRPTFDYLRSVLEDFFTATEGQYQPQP

| Compound | inhibition [1] | inhibition [2] | inhibition [3] | inhibition [4] | inhibition [5] | inhibition [6] | inhibition [7] | inhibition [8] | inhibition [9] | inhibition [10] | inhibition [11] | inhibition [12] | inhibition (Homo sapiens) | inhibition [13] | inhibition [14] | inhibition [15] | inhibition [16] | inhibition [17] |
| --- | --- | --- | --- | --- | --- | --- | --- | --- | --- | --- | --- | --- | --- | --- | --- | --- | --- | --- |
| CN(C)C(=O)C1CCC2(CCN(c3ncnc4[nH]cnc34)CC2)NC1 (racemic) | 19% | 0% | 27% | 17% | 14% | 69% | 17% | 28% | 7% | 16% | 14% | 18% | 86% | 27% | 54% | 6% | 25% | 20% |
| CNC(=O)C1CCC2(CCN(c3ncnc4[nH]cnc34)CC2)NC1 (racemic) | 31% | 8% | 34% | 23% | 16% | 83% | 16% | 42% | 17% | 24% | 26% | 21% | 95% | 41% | 70% | 0% | 30% | 30% |
| COC(=O)C1CCC2(CCN(c3ncnc4[nH]cnc34)CC2)NC1 (racemic) | 16% | 6% | 16% | 18% | 8% | 61% | 10% | 35% | 12% | 26% | 16% | 21% | 87% | 19% | 36% | 0% | 19% | 14% |
| O=C(C1CCC2(CCN(c3ncnc4[nH]cnc34)CC2)NC1)N1CCOCC1 (racemic) | 16% | 0% | 29% | 28% | 9% | 66% | 16% | 27% | 9% | 15% | 17% | 14% | 85% | 25% | 65% | 18% | 20% | 18% |
| O=S(=O)(c1cccc2cnccc12)N1CCC2(CC1)CC(O)CCN2 (racemic) | 26% | 9% | 50% | 12% | 1% | 36% | 0% | 74% | 51% | 18% | 25% | 18% | 92% | 13% | 60% | 0% | 9% | 20% |
| O=S(=O)(c1cccc2cnccc12)N1CCC2(CCC(O)CN2)CC1 (racemic) | 19% | 17% | 59% | 17% | 2% | 21% | 0% | 95% | 80% | 29% | 23% | 49% | 90% | 14% | 0% | 0% | 8% | 17% |
| OC1CCC2(CCN(c3ncnc4[nH]cnc34)CC2)NC1 (racemic) | 21% | 18% | 53% | 25% | 3% | 93% | 4% | 67% | 31% | 38% | 26% | 30% | 99% | 59% | 71% | 0% | 42% | 46% |
| OC1CCNC2(CCN(c3ncnc4[nH]cnc34)CC2)C1 (racemic) | 14% | 28% | 44% | 23% | 4% | 94% | 0% | 40% | 19% | 22% | 39% | 32% | 98% | 59% | 80% | 0% | 32% | 28% |
| OCC1CCC2(CCN(c3ncnc4[nH]cnc34)CC2)NC1 (racemic) | 15% | 1% | 56% | 15% | 14% | 80% | 17% | 74% | 21% | 34% | 16% | 43% | 98% | 38% | 27% | 0% | 32% | 31% |
